Activity data for two molecules are collected here from ChEMBL document CHEMBL5678818, “Discovery of potent SOS1 inhibitors that block RAS activation via disruption of the RAS-SOS1 interaction” (Proc Natl Acad Sci U S A, 2019).

The source made the active and inactive calls. No cut-off for these calls is given here.

Test [1] deals with Epidermal growth factor receptor (Homo sapiens, UniProt P00533). Description: Inhibition of EGFR (unknown origin) assessed as residual activity at 100 nM by KINOMEscan analysis relative to control.
Sequence of Epidermal growth factor receptor (P00533 whole entry): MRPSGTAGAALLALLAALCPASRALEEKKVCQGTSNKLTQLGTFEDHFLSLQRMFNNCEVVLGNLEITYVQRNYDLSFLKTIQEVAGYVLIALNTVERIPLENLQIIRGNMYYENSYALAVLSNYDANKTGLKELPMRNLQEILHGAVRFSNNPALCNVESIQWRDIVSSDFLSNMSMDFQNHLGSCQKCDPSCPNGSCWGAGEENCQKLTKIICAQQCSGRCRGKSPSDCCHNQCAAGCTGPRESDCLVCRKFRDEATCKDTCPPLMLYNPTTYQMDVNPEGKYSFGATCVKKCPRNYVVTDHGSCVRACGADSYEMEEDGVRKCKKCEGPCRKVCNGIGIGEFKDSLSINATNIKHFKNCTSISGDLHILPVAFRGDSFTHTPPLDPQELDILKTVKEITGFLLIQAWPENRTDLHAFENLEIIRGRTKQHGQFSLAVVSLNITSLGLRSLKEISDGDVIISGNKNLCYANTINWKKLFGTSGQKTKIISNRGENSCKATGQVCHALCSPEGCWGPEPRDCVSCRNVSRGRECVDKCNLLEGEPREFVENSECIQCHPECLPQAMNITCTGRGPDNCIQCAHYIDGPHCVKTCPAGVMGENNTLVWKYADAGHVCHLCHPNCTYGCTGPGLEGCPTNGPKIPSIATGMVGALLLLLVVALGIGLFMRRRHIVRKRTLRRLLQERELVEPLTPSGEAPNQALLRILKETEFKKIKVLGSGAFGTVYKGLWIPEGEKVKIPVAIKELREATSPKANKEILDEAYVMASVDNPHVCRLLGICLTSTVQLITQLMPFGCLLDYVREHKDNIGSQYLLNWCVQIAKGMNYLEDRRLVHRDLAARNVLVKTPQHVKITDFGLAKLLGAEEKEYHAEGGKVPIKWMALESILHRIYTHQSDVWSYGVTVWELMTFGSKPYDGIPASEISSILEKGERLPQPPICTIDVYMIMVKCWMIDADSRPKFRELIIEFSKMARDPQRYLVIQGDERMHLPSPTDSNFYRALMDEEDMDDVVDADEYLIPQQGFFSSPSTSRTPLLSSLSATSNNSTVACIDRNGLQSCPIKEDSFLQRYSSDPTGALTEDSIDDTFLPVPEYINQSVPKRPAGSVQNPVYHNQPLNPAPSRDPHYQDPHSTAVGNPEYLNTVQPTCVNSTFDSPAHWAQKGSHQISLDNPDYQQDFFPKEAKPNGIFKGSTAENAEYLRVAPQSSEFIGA
For test [2], the target named is Ribosomal protein S6 kinase alpha-4 (Homo sapiens) (UniProt O75676). Description: Inhibition of N-terminal RPS6KA4 […] domain 1 (unknown origin) assessed as residual activity at 100 nM by KINOMEscan analysis relative to control.
Test [3] relates to Phosphatidylinositol 4,5-bisphosphate 3-kinase catalytic subunit alpha isoform (Homo sapiens), P42336 [C420R]. Description: Inhibition of PIK3CA C420R mutant (unknown origin) assessed as residual activity at 100 nM by KINOMEscan analysis relative to control.
Sequence of Phosphatidylinositol 4,5-bisphosphate 3-kinase catalytic subunit alpha isoform (Homo sapiens), P42336 [C420R] (P42336 whole entry C420R, canonical isoform): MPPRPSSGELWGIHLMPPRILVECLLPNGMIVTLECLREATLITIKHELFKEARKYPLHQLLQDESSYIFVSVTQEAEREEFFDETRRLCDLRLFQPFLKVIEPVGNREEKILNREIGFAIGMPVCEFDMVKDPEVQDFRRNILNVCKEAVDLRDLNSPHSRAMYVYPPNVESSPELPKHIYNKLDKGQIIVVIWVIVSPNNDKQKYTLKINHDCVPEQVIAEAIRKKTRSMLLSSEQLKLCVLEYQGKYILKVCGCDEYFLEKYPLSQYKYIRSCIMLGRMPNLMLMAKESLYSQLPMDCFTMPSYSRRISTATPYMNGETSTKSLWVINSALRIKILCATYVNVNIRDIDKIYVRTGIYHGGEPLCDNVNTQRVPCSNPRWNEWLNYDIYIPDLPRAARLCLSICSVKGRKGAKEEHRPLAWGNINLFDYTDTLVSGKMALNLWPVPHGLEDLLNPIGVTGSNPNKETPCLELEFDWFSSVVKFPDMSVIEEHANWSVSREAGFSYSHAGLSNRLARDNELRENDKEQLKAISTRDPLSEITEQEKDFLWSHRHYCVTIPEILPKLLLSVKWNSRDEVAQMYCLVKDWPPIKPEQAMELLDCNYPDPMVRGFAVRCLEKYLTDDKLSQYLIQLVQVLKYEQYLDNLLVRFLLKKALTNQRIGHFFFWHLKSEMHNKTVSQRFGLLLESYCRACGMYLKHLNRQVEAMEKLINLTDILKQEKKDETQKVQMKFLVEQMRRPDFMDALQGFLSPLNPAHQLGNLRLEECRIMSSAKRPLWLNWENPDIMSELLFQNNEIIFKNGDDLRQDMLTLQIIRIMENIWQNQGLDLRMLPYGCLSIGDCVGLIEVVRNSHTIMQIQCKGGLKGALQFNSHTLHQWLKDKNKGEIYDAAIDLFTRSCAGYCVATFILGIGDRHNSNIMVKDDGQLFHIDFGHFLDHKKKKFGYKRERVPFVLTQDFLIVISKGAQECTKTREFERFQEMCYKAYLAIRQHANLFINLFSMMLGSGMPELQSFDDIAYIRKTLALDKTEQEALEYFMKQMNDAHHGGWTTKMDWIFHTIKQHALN
Test [4] addresses Serine/threonine-protein kinase Nek4 (Homo sapiens) (UniProt P51957). As to the kind of experiment: Inhibition of NEK4 (unknown origin) assessed as residual activity at 100 nM by KINOMEscan analysis relative to control.
Test [5] relates to ALK tyrosine kinase receptor (Homo sapiens), Q9UM73 [C1156Y]. Description: Inhibition of ALK C1156Y mutant (unknown origin) assessed as residual activity at 100 nM by KINOMEscan analysis relative to control.
Sequence of ALK tyrosine kinase receptor (Homo sapiens), Q9UM73 [C1156Y] (Q9UM73 whole entry C1156Y, looked up): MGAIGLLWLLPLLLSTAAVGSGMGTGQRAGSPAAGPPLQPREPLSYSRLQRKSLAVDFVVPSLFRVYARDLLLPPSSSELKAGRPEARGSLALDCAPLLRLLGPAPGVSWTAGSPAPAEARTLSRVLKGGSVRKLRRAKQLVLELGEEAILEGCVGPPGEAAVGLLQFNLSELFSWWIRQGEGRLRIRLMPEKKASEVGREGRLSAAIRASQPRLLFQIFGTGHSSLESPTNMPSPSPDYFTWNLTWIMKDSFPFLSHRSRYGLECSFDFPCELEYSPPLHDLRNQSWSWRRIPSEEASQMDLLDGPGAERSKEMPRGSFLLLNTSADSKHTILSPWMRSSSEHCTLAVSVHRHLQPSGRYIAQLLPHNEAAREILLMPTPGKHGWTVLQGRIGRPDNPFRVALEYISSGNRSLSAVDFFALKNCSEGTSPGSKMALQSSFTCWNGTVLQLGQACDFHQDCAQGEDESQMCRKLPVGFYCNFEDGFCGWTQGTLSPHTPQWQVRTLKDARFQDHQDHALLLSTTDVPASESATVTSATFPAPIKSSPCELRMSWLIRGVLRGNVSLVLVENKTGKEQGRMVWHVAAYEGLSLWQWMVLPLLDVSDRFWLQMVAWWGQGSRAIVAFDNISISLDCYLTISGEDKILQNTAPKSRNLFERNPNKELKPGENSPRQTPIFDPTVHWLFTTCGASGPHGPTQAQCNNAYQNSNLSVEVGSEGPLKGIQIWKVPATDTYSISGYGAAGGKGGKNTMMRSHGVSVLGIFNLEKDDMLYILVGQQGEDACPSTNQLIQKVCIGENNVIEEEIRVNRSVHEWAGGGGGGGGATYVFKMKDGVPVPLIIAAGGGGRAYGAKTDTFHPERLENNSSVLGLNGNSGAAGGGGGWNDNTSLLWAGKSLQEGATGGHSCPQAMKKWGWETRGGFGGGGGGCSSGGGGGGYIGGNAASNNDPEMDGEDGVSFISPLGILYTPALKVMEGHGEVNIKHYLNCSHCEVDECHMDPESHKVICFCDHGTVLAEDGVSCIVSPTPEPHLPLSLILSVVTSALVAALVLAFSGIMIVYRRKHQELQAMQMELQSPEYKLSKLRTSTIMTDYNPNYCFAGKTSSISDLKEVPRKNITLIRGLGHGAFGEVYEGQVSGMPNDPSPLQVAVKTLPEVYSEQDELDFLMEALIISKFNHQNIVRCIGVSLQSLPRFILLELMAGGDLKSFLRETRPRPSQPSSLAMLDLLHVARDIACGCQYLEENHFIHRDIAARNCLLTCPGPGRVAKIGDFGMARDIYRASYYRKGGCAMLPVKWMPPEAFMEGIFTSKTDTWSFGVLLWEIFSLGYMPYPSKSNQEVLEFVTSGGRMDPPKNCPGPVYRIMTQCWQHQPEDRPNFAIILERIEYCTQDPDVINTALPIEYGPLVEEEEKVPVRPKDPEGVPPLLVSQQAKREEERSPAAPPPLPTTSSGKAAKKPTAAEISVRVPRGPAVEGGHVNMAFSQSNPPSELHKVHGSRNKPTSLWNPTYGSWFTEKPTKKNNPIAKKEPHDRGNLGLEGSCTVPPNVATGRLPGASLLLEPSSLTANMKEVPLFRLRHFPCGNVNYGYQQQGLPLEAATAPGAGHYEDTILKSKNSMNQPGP
Test [6] has as its target T1, Serine/threonine-protein kinase TAO3 (Homo sapiens) (UniProt Q9H2K8).
T1 sequence (whole entry): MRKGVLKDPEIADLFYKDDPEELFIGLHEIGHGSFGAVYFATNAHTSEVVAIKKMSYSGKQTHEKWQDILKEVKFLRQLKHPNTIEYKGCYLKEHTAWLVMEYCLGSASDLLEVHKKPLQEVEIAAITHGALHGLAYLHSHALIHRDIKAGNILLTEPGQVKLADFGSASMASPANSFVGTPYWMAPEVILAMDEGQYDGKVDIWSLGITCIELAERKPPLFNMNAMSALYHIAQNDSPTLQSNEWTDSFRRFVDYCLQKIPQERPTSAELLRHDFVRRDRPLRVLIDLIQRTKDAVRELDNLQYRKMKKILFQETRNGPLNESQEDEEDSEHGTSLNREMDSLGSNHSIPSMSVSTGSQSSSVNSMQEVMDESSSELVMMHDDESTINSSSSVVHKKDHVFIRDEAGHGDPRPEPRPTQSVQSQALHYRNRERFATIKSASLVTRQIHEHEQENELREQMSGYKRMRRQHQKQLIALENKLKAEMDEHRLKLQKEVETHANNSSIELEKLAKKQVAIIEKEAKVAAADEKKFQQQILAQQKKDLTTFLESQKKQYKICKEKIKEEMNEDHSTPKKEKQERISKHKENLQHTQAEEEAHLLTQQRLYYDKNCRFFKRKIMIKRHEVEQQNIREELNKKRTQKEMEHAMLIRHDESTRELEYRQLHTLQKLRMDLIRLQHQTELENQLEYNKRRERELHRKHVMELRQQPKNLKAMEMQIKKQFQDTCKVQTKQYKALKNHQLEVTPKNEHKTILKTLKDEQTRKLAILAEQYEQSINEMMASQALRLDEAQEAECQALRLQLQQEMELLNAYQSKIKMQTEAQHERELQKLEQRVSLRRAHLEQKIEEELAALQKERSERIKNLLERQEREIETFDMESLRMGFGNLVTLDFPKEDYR
Description: Inhibition of TAOK3 (unknown origin) assessed as residual activity at 100 nM by KINOMEscan analysis relative to control.

The target in test [7] is Tyrosine-protein kinase JAK1 (Homo sapiens) (UniProt P23458). As to the kind of experiment: Inhibition of JAK1 JH1 catalytic domain (unknown origin) assessed as residual activity at 100 nM by KINOMEscan analysis relative to control.
Test [8] has as its target MAP kinase-interacting serine/threonine-protein kinase 2 (Homo sapiens) (UniProt Q9HBH9). Description: Inhibition of MKNK2 (unknown origin) assessed as residual activity at 100 nM by KINOMEscan analysis relative to control.
Test [9] concerns the target Tyrosine-protein kinase FRK (Homo sapiens) (UniProt P42685). As to the kind of experiment: Inhibition of FRK (unknown origin) assessed as residual activity at 100 nM by KINOMEscan analysis relative to control.
The target of test [10] is Dual specificity protein kinase CLK4 (Homo sapiens) (UniProt Q9HAZ1). Description: Inhibition of CLK4 (unknown origin) assessed as residual activity at 100 nM by KINOMEscan analysis relative to control.
Test [11] has as its target Activated CDC42 kinase 1 (Homo sapiens) (UniProt Q07912). Description: Inhibition of TNK2 (unknown origin) assessed as residual activity at 100 nM by KINOMEscan analysis relative to control.
Test [12] concerns the target T2, Cytoplasmic tyrosine-protein kinase BMX (Homo sapiens) (UniProt P51813).
T2 sequence (whole entry): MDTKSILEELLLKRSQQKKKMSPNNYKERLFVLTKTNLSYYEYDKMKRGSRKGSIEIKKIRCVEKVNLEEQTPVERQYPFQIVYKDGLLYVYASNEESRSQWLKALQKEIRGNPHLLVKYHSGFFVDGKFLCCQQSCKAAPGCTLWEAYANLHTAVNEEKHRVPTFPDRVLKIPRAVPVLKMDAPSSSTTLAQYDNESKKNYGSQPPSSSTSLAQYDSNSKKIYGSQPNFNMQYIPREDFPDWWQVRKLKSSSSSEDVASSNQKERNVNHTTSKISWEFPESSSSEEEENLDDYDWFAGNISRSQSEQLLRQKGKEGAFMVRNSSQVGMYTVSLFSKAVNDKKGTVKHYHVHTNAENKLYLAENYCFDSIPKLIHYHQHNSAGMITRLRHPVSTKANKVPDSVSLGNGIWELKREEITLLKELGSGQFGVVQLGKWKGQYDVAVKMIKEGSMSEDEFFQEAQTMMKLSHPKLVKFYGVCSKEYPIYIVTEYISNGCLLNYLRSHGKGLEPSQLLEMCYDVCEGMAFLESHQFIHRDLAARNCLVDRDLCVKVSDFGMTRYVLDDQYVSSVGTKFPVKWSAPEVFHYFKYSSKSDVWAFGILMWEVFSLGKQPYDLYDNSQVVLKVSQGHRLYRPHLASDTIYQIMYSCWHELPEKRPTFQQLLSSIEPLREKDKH
As to the kind of experiment: Inhibition of BMX (unknown origin) assessed as residual activity at 100 nM by KINOMEscan analysis relative to control.

The species named for a further test is Homo sapiens. Description: Inhibition of C-terminal RPS6KA4 kinetic domain 2 (unknown origin) assessed as residual activity at 100 nM by KINOMEscan analysis relative to control.
For test [13], the target named is Serine/threonine-protein kinase SIK1 (Homo sapiens) (UniProt P57059). Description: Inhibition of SIK (unknown origin) assessed as residual activity at 100 nM by KINOMEscan analysis relative to control.
For test [14], the target named is Cyclin-dependent kinase-like 3 (Homo sapiens) (UniProt Q8IVW4). Description: Inhibition of CDKL3 (unknown origin) assessed as residual activity at 100 nM by KINOMEscan analysis relative to control.
The test system of another test is Calu-1. Description: Effect on total ERK level in human Calu-1 cells incubated for 24 hrs by HTRF analysis. It is filed as functional, cell-based. The gist of the method: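 Calu-1 cells carry two KRAS G12C alleles and were sourced from CLS. Total and pERK levels were both analyzed after compound treatment.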
(In TR-FRET formats the signal depends on donor and acceptor labels being close together.)

Sequence of Activated CDC42 kinase 1 (Homo sapiens) (Q07912 whole entry, looked up): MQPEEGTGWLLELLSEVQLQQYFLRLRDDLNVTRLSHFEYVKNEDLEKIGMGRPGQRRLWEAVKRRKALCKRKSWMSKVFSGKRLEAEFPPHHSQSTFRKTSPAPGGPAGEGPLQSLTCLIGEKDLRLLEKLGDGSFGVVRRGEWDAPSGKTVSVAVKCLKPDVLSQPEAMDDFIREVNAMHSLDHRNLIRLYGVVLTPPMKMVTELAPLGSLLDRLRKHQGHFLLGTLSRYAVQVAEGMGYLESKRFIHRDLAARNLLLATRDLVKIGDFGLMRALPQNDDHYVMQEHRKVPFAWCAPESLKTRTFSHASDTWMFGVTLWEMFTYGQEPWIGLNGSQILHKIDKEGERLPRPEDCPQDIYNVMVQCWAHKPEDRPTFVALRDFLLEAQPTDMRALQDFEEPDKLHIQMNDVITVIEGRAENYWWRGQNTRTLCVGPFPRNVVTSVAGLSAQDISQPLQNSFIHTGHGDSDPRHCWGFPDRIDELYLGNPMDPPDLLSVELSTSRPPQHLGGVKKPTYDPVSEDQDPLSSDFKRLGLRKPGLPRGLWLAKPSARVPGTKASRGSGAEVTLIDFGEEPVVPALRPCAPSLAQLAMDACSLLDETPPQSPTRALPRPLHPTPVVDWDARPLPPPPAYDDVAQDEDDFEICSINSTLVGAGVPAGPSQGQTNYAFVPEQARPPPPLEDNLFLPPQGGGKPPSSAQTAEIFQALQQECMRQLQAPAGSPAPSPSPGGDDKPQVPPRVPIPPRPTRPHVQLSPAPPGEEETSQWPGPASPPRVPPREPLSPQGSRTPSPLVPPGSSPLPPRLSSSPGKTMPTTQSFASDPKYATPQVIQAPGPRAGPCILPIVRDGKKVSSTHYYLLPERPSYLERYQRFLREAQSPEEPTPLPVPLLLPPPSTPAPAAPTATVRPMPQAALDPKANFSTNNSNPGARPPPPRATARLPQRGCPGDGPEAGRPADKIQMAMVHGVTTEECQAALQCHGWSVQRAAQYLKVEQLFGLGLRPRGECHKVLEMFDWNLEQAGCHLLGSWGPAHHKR

Consider `COc1cc2ncnc(N[C@H](C)c3cccc4ccccc34)c2cc1OC`, for which the Activity was determined as 93% in test [1]; 100% in test [2]; 90% in test [3]; 72% in test [4]; 99% in [5]; 82% in [6]. Further, the Activity worked out at 79% in test [7]; 89% in test [8]; 93% in [9]; 87% in [10]; 100% in [11]; 79% in test [12]. Moreover, the Activity is 87% in the test filed under Homo sapiens, 85% in test [13] and 100% in test [14].
Regarding `CNCc1ccccc1-c1csc([C@@H](C)Nc2nc(C)nc3cc(OC)c(OC)cc23)c1` [BAY-293], the result in the test with Calu-1 was inactive.
